Data: ChEMBL document CHEMBL1275352, “Selection of evodiamine as a novel topoisomerase I inhibitor by structure-based virtual screening and hit optimization of evodiamine derivatives as antitumor agents” (J Med Chem, 2010)
Active and inactive are the calls of the source. The calls are words filed in the database; no cut-off is given here.

Columns and labels:
A549 = test: Cytotoxicity against human A549 cells after 3 days by MTT assay; assay type: functional, cell-based
MDA-MB-435 = test: Cytotoxicity against human MDA-MB-435 cells after 3 days by MTT assay; assay type: functional, cell-based
HCT-116 = test: Cytotoxicity against human HCT116 cells after 3 days by MTT assay; assay type: functional, cell-based; settings: HCT-116, 72 h
LoVo = test: Cytotoxicity against human LoVo cells after 3 days by MTT assay; assay type: functional, cell-based
[1] = molecular target: T1, DNA topoisomerase 1 (Homo sapiens) (UniProt P11387); test: Inhibition of DNA topoisomerase 1-mediated supercoiled Escherichia coli pBR322 DNA relaxation at 100 uM by UV transilluminator analysis; settings: 500 uM; in the assay text read “500 uM” for “100 uM”
T1 sequence (whole entry): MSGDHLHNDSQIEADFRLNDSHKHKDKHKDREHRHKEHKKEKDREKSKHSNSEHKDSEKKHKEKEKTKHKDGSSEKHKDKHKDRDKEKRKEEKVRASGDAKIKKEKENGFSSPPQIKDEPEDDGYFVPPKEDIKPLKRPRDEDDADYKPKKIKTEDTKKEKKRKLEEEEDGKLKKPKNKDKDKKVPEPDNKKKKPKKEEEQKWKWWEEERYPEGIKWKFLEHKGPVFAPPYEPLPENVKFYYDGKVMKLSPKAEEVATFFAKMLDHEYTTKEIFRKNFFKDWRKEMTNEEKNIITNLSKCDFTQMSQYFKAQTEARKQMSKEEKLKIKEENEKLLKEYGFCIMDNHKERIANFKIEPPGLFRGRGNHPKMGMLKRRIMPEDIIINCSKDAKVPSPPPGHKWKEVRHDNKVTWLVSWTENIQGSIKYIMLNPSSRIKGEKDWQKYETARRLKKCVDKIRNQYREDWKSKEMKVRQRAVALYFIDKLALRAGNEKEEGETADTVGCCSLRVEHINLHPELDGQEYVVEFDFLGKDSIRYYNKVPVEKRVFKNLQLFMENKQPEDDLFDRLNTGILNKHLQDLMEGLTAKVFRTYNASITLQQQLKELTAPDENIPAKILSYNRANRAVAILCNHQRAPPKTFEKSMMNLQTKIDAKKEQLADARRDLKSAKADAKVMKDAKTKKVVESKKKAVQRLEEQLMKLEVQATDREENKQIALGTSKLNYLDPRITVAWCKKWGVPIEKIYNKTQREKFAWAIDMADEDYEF
Summary of the method: (§1)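 Purified topoisomerase I was incubated with supercoiled DNA, and inhibition of relaxation by the enzyme was scored. Compounds were tested at concentrations ranging from 1 to 500 μM; an initial screen was run at 500 μM and active compounds were retested at lower concentrations.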

[2] = molecular target: T1, DNA topoisomerase 1 (Homo sapiens); test: Inhibition of DNA topoisomerase 1-mediated supercoiled Escherichia coli pBR322 DNA relaxation at 1 to 50 uM by UV transilluminator analysis; summary of the method: as §1
[3] = molecular target: T1, DNA topoisomerase 1 (Homo sapiens); test: Inhibition of DNA topoisomerase 1-mediated supercoiled Escherichia coli pBR322 DNA relaxation at 10 uM by UV transilluminator analysis; summary of the method: as §1
[4] = molecular target: T1, DNA topoisomerase 1 (Homo sapiens); test: Inhibition of DNA topoisomerase 1-mediated supercoiled Escherichia coli pBR322 DNA relaxation by UV transilluminator analysis; summary of the method: as §1
[5] = Homo sapiens, A549, 72 h, read-out: IC50
[6] = Homo sapiens, LoVo, 72 h, read-out: IC50
[7] = Homo sapiens, MDA-MB-435, 72 h, read-out: IC50

Structure (SMILES) | IC50 (A549; [5]) [µM] | IC50 (MDA-MB-435; mda-mb-435) | IC50 (LoVo; [6]) [µM] | IC50 (MDA-MB-435; [7]) [µM] | IC50 (LoVo; lovo) | IC50 (A549; a549) | also measured
CN1c2ccccc2C(=O)N2CCc3c(n(C(=O)c4ccccc4F)c4ccccc34)C21 (stereo not drawn) | 35 | Not Active |  |  |  |  | IC50 (HCT-116): 89 µM
CN1c2ccccc2C(=O)N2CCc3c(n(C(=O)c4ccccc4)c4ccccc34)C21 (stereo not drawn) | 10 |  | 15 | 0.047 |  |  | 
O=S(=O)(c1ccccc1)c1cc2c(O)c3c(ccc4cccnc43)c(O)c2c2ncccc12 | 120 | Not Active |  |  | Not Active |  | 
CC[C@@]1(O)C(=O)OCc2c1cc1n(c2=O)Cc2cc3ccccc3nc2-1 [CAMPTOTHECIN] | 0.057 |  | 3.1 | 0.71 |  |  | 
CN1c2ccccc2C(=O)N2CCc3c(n(CC#N)c4ccccc34)C21 (stereo not drawn) | 220 |  |  | 200 | Not Active |  | 
Cc1cccc2c1nc1c3ccc4c5c(ccc(c(=O)n21)c53)C(=O)NC4=O |  | Not Active |  |  | Not Active | Not Active | 
CCOC(=O)C1=C(C)N=c2s/c(=C3\C(=O)N(CC)c4ccccc43)c(=O)n2C1c1ccccc1 (stereo not drawn) |  | Not Active |  |  | Not Active | Not Active | 
CCCCCN1C(=O)/C(=c2\sc3nc4ccccc4n3c2=O)c2ccccc21 |  | Not Active |  |  | Not Active | Not Active | 
COc1ccc(-c2nc3c4c(-c5ccccc5)c(-c5ccccc5)oc4ncn3n2)cc1OC |  | Not Active | 75 |  |  | Not Active | 
c1ccc2c(OCc3nc4c5c6c(sc5ncn4n3)CCCCC6)cccc2c1 |  | Not Active |  |  | Not Active | Not Active | 
CN1c2ccccc2C(=O)N2CCc3c(n(C(=O)c4ccc(Cl)cc4)c4ccccc34)C21 (stereo not drawn) | 0.86 |  |  | 0.049 |  |  | inhibition [1]: Active; IC50 (HCT-116): 2.6 µM
c1ccc(Cn2c(-c3ccccc3)c(-c3ccccc3)c3c2ncn2nc(-c4cccnc4)nc32)cc1 |  | Not Active | 180 |  |  | Not Active | 
CN1c2ccccc2C(=O)N2CCc3c(n(C(=O)c4ccc([N+](=O)[O-])cc4)c4ccccc34)C21 (stereo not drawn) | 2.8 |  |  | 0.55 |  |  | IC50 (HCT-116): 4.1 µM
COc1ccc(C(=O)n2c3c(c4ccccc42)CCN2C(=O)c4ccccc4N(C)C32)cc1 (stereo not drawn) | 74 | Not Active |  |  |  |  | IC50 (HCT-116): 45 µM
CCc1c2c(nc3ccc(OC(=O)N4CCC(N5CCCCC5)CC4)cc13)-c1cc3c(c(=O)n1C2)COC(=O)[C@]3(O)CC [IRINOTECAN] | 6.4 |  | 8.8 | 17 |  |  | 
CN1c2ccccc2C(=O)N2CCc3c(n(Cc4ccccc4Cl)c4ccccc34)C21 (stereo not drawn) | 29 |  | 74 | 42 |  |  | 
CCCNC(=O)Cn1c2ccccc2[n+]2nc3c(cc12)-c1cccc2cccc-3c12 | 37 |  | 26 | 77 |  |  | inhibition [2]: Active; inhibition [1]: Active
CN1c2ccccc2C(=O)N2CCc3c(n(Cc4ccccc4)c4ccccc34)C21 (stereo not drawn) | 55 |  | 67 | 110 |  |  | 
Nc1ccccc1Sc1ccc2c(=O)n3c4ccccc4nc3c3cccc1c23 |  | Not Active |  |  | Not Active | Not Active | inhibition [1]: Active
Cc1ccc(-c2csc3nc4c5ccccc5c(Cl)nn4c(=O)c23)cc1C |  | Not Active | 190 |  |  | Not Active | inhibition [1]: Active
O=c1c2ccccc2nc2c3ccccc3c(Sc3nnc4ccccn34)nn12 |  | Not Active |  |  | Not Active | Not Active | 
Cc1ccccc1C(=O)n1c2c(c3ccccc31)CCN1C(=O)c3ccccc3N(C)C21 (stereo not drawn) | 4.2 |  |  | 0.15 |  |  | IC50 (HCT-116): 3.9 µM
CC(C)n1c2c(c3ccccc31)CCN1C(=O)c3ccccc3N(C)C21 (stereo not drawn) |  | Not Active |  |  | Not Active | Not Active | 

Structure (SMILES) | IC50 (A549; [5]) [µM] | IC50 (MDA-MB-435; mda-mb-435) | IC50 (LoVo; [6]) [µM] | IC50 (MDA-MB-435; [7]) [µM] | IC50 (LoVo; lovo) | IC50 (A549; a549) | also measured
COC(=O)c1cc(OCc2cccc(C(F)(F)F)c2)c2c(c1)Oc1nc3ccccc3nc1O2 |  | Not Active |  |  | Not Active | Not Active | 
CC1CCc2c(sc3nc4c5ccccc5c(-c5ccccc5)nn4c(=O)c23)C1 (stereo not drawn) |  | Not Active |  |  | Not Active | Not Active | 
O=C(NCCO)c1ccc2nc3c4ccccc4c4ccccc4c3nc2c1 |  | Not Active |  |  | Not Active | Not Active | 
C=CCN1C(=O)/C(=C2\S/C(=N\c3ccccc3)N(c3ccccc3)C2=O)c2ccccc21 |  | Not Active |  |  | Not Active | Not Active | 
CN1c2ccccc2C(=O)N2CCc3c(n(Cc4cccc(Cl)c4)c4ccccc34)C21 (stereo not drawn) |  | Not Active |  |  | Not Active | Not Active | 
CCCn1c2c(c3ccccc31)CCN1C(=O)c3ccccc3N(C)C21 (stereo not drawn) |  | Not Active |  |  | Not Active | Not Active | 
CN1c2ccccc2C(=O)N2CCc3c(n(Cc4ccc(Cl)cc4Cl)c4ccccc34)C21 (stereo not drawn) |  | Not Active |  |  | Not Active | Not Active | 
Cc1cc2nc3s/c(=C4\C(=O)N(CC(=O)O)c5ccccc54)c(=O)n3c2cc1C |  |  | 240 | 170 |  | Not Active | inhibition [2]: Active; inhibition [1]: Active
COc1ccc(Cn2c3c(c4ccccc42)CCN2C(=O)c4ccccc4N(C)C32)cc1 (stereo not drawn) |  | Not Active |  |  | Not Active | Not Active | 
CN1c2ccccc2C(=O)N2CCc3c(n(C(=O)c4cccc(Cl)c4)c4ccccc34)C21 (stereo not drawn) | 2.9 |  |  | 0.051 |  |  | IC50 (HCT-116): 3.3 µM
Cc1ccc(C(=O)n2c3c(c4ccccc42)CCN2C(=O)c4ccccc4N(C)C32)cc1 (stereo not drawn) | 3 |  |  | 0.038 |  |  | IC50 (HCT-116): 4.3 µM
CCOC(=O)Cn1c2c(c3ccccc31)CCN1C(=O)c3ccccc3N(C)C21 (stereo not drawn) |  |  |  | 150 | Not Active | Not Active | 
Cn1c(=O)n(C)c2cc3c(cc21)nc1c2cccc4c(Br)ccc(c(=O)n31)c42 |  | Not Active |  |  | Not Active | Not Active | 
CCCOc1ccc(-c2nc3s/c(=C4\C(=O)N(CC(=O)O)c5ccccc54)c(=O)n3n2)cc1 |  | Not Active |  |  | Not Active | Not Active | inhibition [3]: Active; inhibition [1]: Active; inhibition [4]: Dose-dependent effect
CN1c2ccccc2C(=O)N2CCc3c(n(C(=O)c4ccc(Cl)cc4Cl)c4ccccc34)C21 (stereo not drawn) | 5.3 |  |  | 0.39 |  |  | IC50 (HCT-116): 3.8 µM
CN1c2ccccc2C(=O)N2CCc3c(n(C(=O)c4ccccc4Cl)c4ccccc34)C21 (stereo not drawn) | 14 |  |  | 0.18 |  |  | IC50 (HCT-116): 4.7 µM
CCn1c2c(c3ccccc31)CCN1C(=O)c3ccccc3N(C)C21 (stereo not drawn) |  | Not Active |  |  | Not Active | Not Active | 
COCCOC(=O)c1sc2nc3c4ccccc4c(-c4ccc(C)c(C)c4)nn3c(=O)c2c1C |  | Not Active | 45 |  |  | Not Active | 
CCCCCCn1c2c(c3ccccc31)CCN1C(=O)c3ccccc3N(C)C21 (stereo not drawn) | 120 |  | 59 | 110 |  |  | 
CCOC(=O)n1c2c(c3ccccc31)CCN1C(=O)c3ccccc3N(C)C21 (stereo not drawn) | 130 |  | 95 | 9.4 |  |  | 
CN1c2ccccc2C(=O)N2CCc3c(n(CC(=O)O)c4ccccc34)C21 (stereo not drawn) | 72 |  | 130 | 13 |  |  | 
CCOC(=O)C1=C(C)N=c2s/c(=C3\C(=O)N(CC)c4ccccc43)c(=O)n2C1/C=C/c1ccccc1 (stereo not drawn) |  | Not Active |  |  | Not Active | Not Active | 
CN1c2ccccc2C(=O)N2CCc3c(n(C(=O)c4ccc(F)cc4)c4ccccc34)C21 (stereo not drawn) | 4.3 |  |  | 0.13 |  |  | IC50 (HCT-116): 5.1 µM
